# Assay results from ChEMBL document CHEMBL5303300, “EUbOPEN Chemogenomics Library - Multiplex” (2023).
# “And” between values parts separate entries of the source, which are not always exact repeats. Equal values may be shown once.
# What was measured:
# HEK-293T = test: Multiplex assay against HEK293T; type: toxicity, cell-based; conditions: human, number of replicates 2
# Outline: (§1)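 On a CQ1 microscope at 37°C and 5% CO2, live cells were imaged after compound addition. They had been stained at seeding with Hoechst33342, BioTracker Green Microtubule Cytoskeleton Dye, MitoTracker Red and Annexin V Alexa Fluor 680. CellPathfinder machine-learning gating assigned cells to Hoechst high-intensity objects or normal cells, normal cells to healthy, pyknosed or fragmented nuclei, and pyknosed cells to mitotic or apoptotic. Tubulin, mitochondrial-mass and membrane-permeability phenotypes are per cents of healthy-nucleus cells.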
# U2OS = test: Multiplex assay against U2OS; type: toxicity, cell-based; conditions: human, number of replicates 2; outline: as §1
# [1] = 24 h, 1 µM, compound concentration 1 uM
# [2] = 24 h, 10 µM, compound concentration 10 uM
# [3] = 48 h, 1 µM, compound concentration 1 uM
# [4] = 48 h, 10 µM, compound concentration 10 uM
# [5] = 12 h, 1 µM, compound concentration 1 uM
# [6] = 12 h, 10 µM, compound concentration 10 uM
smiles,measurement,setting,value
CN1CCN(C(=O)Cc2ccc(N/C(=C3\C(=O)Nc4cc(Cl)ccc43)c3ccccc3)cc2)CC1,Population Membrane Permeable-Phenotype (%),HEK-293T; [1],3%
same,Population Mitochondria Different-Phenotype (%),HEK-293T; [1],6% and 10%
same,Population Mitotic Cells (%),HEK-293T; [1],70% and 68%
same,Population Normal (%),HEK-293T; [1],90% and 94%
same,Population Pyknosed Nuclei (%),HEK-293T; [1],7% and 8%
same,Population Tubulin-Different-Phenotype (%),HEK-293T; [1],28% and 32%
same,Total Cell Count,HEK-293T; [1],1172 and 750
same,Population Apoptotic (%),HEK-293T; [2],29% and 34%
same,Population Fragmented Nuclei (%),HEK-293T; [2],3% and 4%
same,Population Healthy Nuclei (%),HEK-293T; [2],88% and 86%
same,Population Hoechst High Intensity Objects (%),HEK-293T; [2],4% and 5%
same,Population Membrane Permeable-Phenotype (%),HEK-293T; [2],3% and 4%
same,Population Mitochondria Different-Phenotype (%),HEK-293T; [2],12% and 9%
same,Population Mitotic Cells (%),HEK-293T; [2],70% and 65%
same,Population Normal (%),HEK-293T; [2],95% and 94%
same,Population Pyknosed Nuclei (%),HEK-293T; [2],8% and 9%
same,Population Tubulin-Different-Phenotype (%),HEK-293T; [2],48%
same,Total Cell Count,HEK-293T; [2],992 and 819
same,Population Apoptotic (%),HEK-293T; [3],17%
same,Population Fragmented Nuclei (%),HEK-293T; [3],13% and 7%
same,Population Healthy Nuclei (%),HEK-293T; [3],83% and 87%
same,Population Hoechst High Intensity Objects (%),HEK-293T; [3],9% and 8%
same,Population Membrane Permeable-Phenotype (%),HEK-293T; [3],3%
same,Population Mitochondria Different-Phenotype (%),HEK-293T; [3],0% and 1%
same,Population Mitotic Cells (%),HEK-293T; [3],82%
same,Population Normal (%),HEK-293T; [3],90% and 91%
same,Population Pyknosed Nuclei (%),HEK-293T; [3],2% and 4%
same,Population Tubulin-Different-Phenotype (%),HEK-293T; [3],12% and 15%
same,Total Cell Count,HEK-293T; [3],2950 and 1758
same,Population Apoptotic (%),HEK-293T; [4],17% and 42%
same,Population Fragmented Nuclei (%),HEK-293T; [4],10% and 8%
same,Population Healthy Nuclei (%),HEK-293T; [4],85% and 87%
same,Population Hoechst High Intensity Objects (%),HEK-293T; [4],8% and 9%
same,Population Membrane Permeable-Phenotype (%),HEK-293T; [4],4%
same,Population Mitochondria Different-Phenotype (%),HEK-293T; [4],3%
same,Population Mitotic Cells (%),HEK-293T; [4],82% and 58%
same,Population Normal (%),HEK-293T; [4],91% and 90%
same,Population Pyknosed Nuclei (%),HEK-293T; [4],3% and 4%
same,Population Tubulin-Different-Phenotype (%),HEK-293T; [4],31% and 34%
same,Total Cell Count,HEK-293T; [4],1910 and 1370
same,Population Apoptotic (%),U2OS; [5],100% and 55%
same,Population Healthy Nuclei (%),U2OS; [5],57% and 86%
same,Population Hoechst High Intensity Objects (%),U2OS; [5],0%
same,Population Membrane Permeable-Phenotype (%),U2OS; [5],8% and 3%
same,Population Mitochondria Different-Phenotype (%),U2OS; [5],8% and 0%
same,Population Normal (%),U2OS; [5],100%
same,Population Pyknosed Nuclei (%),U2OS; [5],7% and 10%
same,Population Tubulin-Different-Phenotype (%),U2OS; [5],66% and 71%
same,Population Fragmented Nuclei (%),U2OS; [6],3% and 12%
same,Population Healthy Nuclei (%),U2OS; [6],81% and 77%
same,Population Hoechst High Intensity Objects (%),U2OS; [6],0%
same,Population Mitochondria Different-Phenotype (%),U2OS; [6],0%
same,Population Mitotic Cells (%),U2OS; [6],43% and 100%
same,Population Normal (%),U2OS; [6],100%
same,Population Pyknosed Nuclei (%),U2OS; [6],14% and 9%
same,Population Tubulin-Different-Phenotype (%),U2OS; [6],55% and 33%
same,Population Apoptotic (%),U2OS; [1],66% and 69%
same,Population Healthy Nuclei (%),U2OS; [1],64% and 88%
same,Population Hoechst High Intensity Objects (%),U2OS; [1],0%
same,Population Mitochondria Different-Phenotype (%),U2OS; [1],12% and 0%
same,Population Mitotic Cells (%),U2OS; [1],33% and 30%
same,Population Normal (%),U2OS; [1],100% and 99%
same,Population Pyknosed Nuclei (%),U2OS; [1],16% and 9%
same,Population Tubulin-Different-Phenotype (%),U2OS; [1],79% and 73%
same,Population Apoptotic (%),U2OS; [2],33% and 62%
same,Population Fragmented Nuclei (%),U2OS; [2],0% and 4%
same,Population Healthy Nuclei (%),U2OS; [2],90% and 82%
same,Population Hoechst High Intensity Objects (%),U2OS; [2],0%
same,Population Membrane Permeable-Phenotype (%),U2OS; [2],10% and 2%
same,Population Mitochondria Different-Phenotype (%),U2OS; [2],10% and 3%
same,Population Mitotic Cells (%),U2OS; [2],66% and 37%
same,Population Normal (%),U2OS; [2],100% and 99%
same,Population Pyknosed Nuclei (%),U2OS; [2],9% and 12%
same,Population Tubulin-Different-Phenotype (%),U2OS; [2],58% and 59%
same,Population Apoptotic (%),U2OS; [3],75% and 58%
same,Population Healthy Nuclei (%),U2OS; [3],75% and 89%
same,Population Hoechst High Intensity Objects (%),U2OS; [3],0%
same,Population Membrane Permeable-Phenotype (%),U2OS; [3],6% and 0%
same,Population Mitochondria Different-Phenotype (%),U2OS; [3],3% and 0%
same,Population Mitotic Cells (%),U2OS; [3],25% and 41%
same,Population Normal (%),U2OS; [3],100% and 99%
same,Population Pyknosed Nuclei (%),U2OS; [3],9% and 7%
same,Population Tubulin-Different-Phenotype (%),U2OS; [3],83% and 85%
same,Population Apoptotic (%),U2OS; [4],83% and 75%
same,Population Fragmented Nuclei (%),U2OS; [4],5% and 3%
same,Population Healthy Nuclei (%),U2OS; [4],84% and 87%
same,Population Hoechst High Intensity Objects (%),U2OS; [4],0%
same,Population Membrane Permeable-Phenotype (%),U2OS; [4],2%
same,Population Mitochondria Different-Phenotype (%),U2OS; [4],8% and 1%
same,Population Mitotic Cells (%),U2OS; [4],16% and 24%
same,Population Normal (%),U2OS; [4],100%
same,Population Pyknosed Nuclei (%),U2OS; [4],10% and 8%
same,Population Tubulin-Different-Phenotype (%),U2OS; [4],69% and 66%
